TAAR1 antagonist = antagonists of human TAAR1; Q96RJ0; CHO RD-HGA16 TAAR1, Fluo-8 calcium fluorescence, antagonist; inhibition, % at 3 µM; 360,000 tested, 1.5% active; AID 624466;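 active = inhibition above a per-plate cutoff, the mean inhibition of test compounds on that plate plus 3 SD, cut at about 49% in these data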;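 note: 0% = DMSO plus EC80 beta-PEA response and 100% = DMSO alone without agonist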
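System: RD-HGA16 CHO cells with stable hTAAR1 and Gα16 | Probe or stimulus: EC80 β-phenethylamine stimulus | Dosing: 3 µM, single point | Times: Dye loading 75 min at 37 °C, then 30 min room temperature | Measured by: Fluo-8 calcium-sensitive fluorescence | Read-out basis: % inhibition of agonist calcium response | Replicates: n of 1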
V1R ag counter = counter-screen for oxytocin receptor agonists: human V1a receptor agonists; P37288; CHO-V1R cells, Fluo-8 calcium fluorescence, agonist mode; 0% DMSO, 100% 3 nM vasopressin; activation, % at 3 µM; 320,000 tested, 0.25% active; AID 2797;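 active = activation above the mean activation of all tested compounds plus 3 SD, per screening run, cut at about 20% in these data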;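 note: signal is peak over basal fluorescence ratio across a 100 second FLIPR read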
Target sequence (P37288 whole entry, looked up): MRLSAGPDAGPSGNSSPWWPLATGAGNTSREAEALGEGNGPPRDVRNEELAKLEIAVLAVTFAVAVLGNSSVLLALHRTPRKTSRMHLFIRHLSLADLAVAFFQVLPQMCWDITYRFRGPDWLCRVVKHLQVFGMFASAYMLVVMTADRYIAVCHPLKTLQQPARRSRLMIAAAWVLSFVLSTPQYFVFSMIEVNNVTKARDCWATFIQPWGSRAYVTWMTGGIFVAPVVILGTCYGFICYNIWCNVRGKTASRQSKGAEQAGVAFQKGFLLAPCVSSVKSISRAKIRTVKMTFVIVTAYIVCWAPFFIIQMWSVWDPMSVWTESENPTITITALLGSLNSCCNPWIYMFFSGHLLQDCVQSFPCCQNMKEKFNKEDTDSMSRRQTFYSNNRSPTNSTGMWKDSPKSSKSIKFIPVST
OXTR potentiate = potentiators of human oxytocin receptor; CHO-OTR cells, Fluo-8 calcium fluorescence, potentiator mode; 0% = oxytocin EC15, 100% = EC100; 320,000 tested, 0.061% active; activation, % at 3 µM; P30559; AID 2445;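 active = activation above that plate's cutoff, the mean activation of tested compounds plus 3 SD, cut at about 6.6% in these data, passing the limit was not always enough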;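 note: 100% uses oxytocin at 75 nM as the full agonist control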
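System: human OTR in CHO cells; Also added: sub-maximal oxytocin, roughly EC15; Timing: compound 6 min at room temperature before oxytocin, 100 s read; Technique: Fluo-8 intracellular calcium fluorescence, ex 470-495, em 515-575 nm; Controls: oxytocin EC15 low and EC100 high; Replication: singlicate.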
OXTR ag = agonists of human oxytocin receptor | P30559 | CHO-OTR cells, Fluo-8 calcium fluorescence; normalized: DMSO 0%, oxytocin 100% | activation, % at 3 µM | 320,000 tested, 0.32% active | AID 2435;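 active = activation above the mean of all tested compounds plus 3 SD, cutoff set per screening run, cut at about 20% in these data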;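 note: peak over basal fluorescence ratio from a 100 s FLIPR kinetic read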
TAAR1 ag = agonists of human TAAR1; Q96RJ0; CHO RD-HGA16 TAAR1, Fluo-8 calcium fluorescence; vehicle wells 0%, saturating PEA agonist 100%; activation, % at 3 µM; 360,000 tested, 0.99% active; AID 624467;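 active = activation above the mean activation of all test compounds in the run plus 3 SD, cut at about 38% in these data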
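Repeats: no replicates (n 1) | Material: CHO-derived RD-HGA16 cells with stable Gα16 and human TAAR1 | Technique: Kinetic Fluo-8 calcium fluorescence | Schedule: 17-24 h seeding, 75 min 37 °C dye, 30 min RT | Evaluation: % activation from peak over basal fluorescence ratio, DMSO-to-PEA scaled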
TAAR1 ag confirm = confirmation of human TAAR1 agonists | 2,400 tested, 82% active | CHO RD-HGA16 TAAR1, Fluo-8 calcium fluorescence; scaled: DMSO 0%, maximal phenethylamine 100% | AID 651783 | activation, % at 3 µM | shares compounds with TAAR1 ag;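 active = activation above a cutoff set at the run's mean compound activation plus 3 SD, cut at about 39% in these data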
Ga16 ag counter = nonselective agonism, TAAR1 counter-screen | CHO-Ga16 parental, Fluo-8 calcium fluorescence; normalized to maximal ATP response, DMSO zero | AID 651787 | 2,400 tested, 50% active | shares compounds with TAAR1 ag | activation, % at 3 µM;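 active = activation above the run cutoff, the mean activation over all tested wells plus 3 SD, cut at about 12% in these data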;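 note: 0% = DMSO wells and 100% = maximal ATP response on the peak over basal ratio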
TAAR1 desens = TAAR1 response desensitization, agonist counter-screen | shares compounds with TAAR1 ag | CHO RD-HGA16 hTAAR1, Fluo-8 calcium, beta-PEA response inhibition | inhibition, % at 3 µM | 2,400 tested, 46% active;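 active = inhibition above the run cutoff, the mean inhibition of all test compounds plus 3 SD, cut at about 49% in these data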;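 note: beta-PEA stimulus applied at its EC80; loss of beta-PEA calcium signal after compound pretreatment read as receptor desensitization; 0% = DMSO with beta-PEA at EC80 and 100% = DMSO alone without agonist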
Ga16 nonsel ant = nonselective Ga16 antagonism, counter-screen. 2,400 tested, 39% active. inhibition, % at 3 µM. CHO-Ga16 ATP-induced calcium, Fluo-8 fluorescence. shares compounds with TAAR1 ag;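 active = inhibition above the plate's mean compound inhibition plus 3 SD, computed per plate, cut at about 22% in these data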;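 note: 0% = EC80 ATP with DMSO and 100% = DMSO wells without ATP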
* hit, by the source's call; · = no result shown; ! = not confirmed by another sample. Rows were chosen to be rich in hits. Some 2.3% of all compounds tested hit in one or more screens of this group.

SMILES | TAAR1 antagonist | V1R ag counter | OXTR potentiate | OXTR ag | TAAR1 ag | TAAR1 ag confirm | Ga16 ag counter | TAAR1 desens | Ga16 nonsel ant
CCCCOc1ccc(CCN)cc1Cl | 67* | 7 | -6 | 10 | 87* | 99* | 18* | 84* | 12
C[C@@H]1COc2cccc(N3CCN(C)CC3)c2S(=O)(=O)N1 | -12 | · | · | · | 2 | · | · | · | ·
COc1ccccc1CCNCc1cc2c(cc1[N+](=O)[O-])OCO2 | · | 1 | -1 | 1 | · | · | 3 | · | 7
CC1CN(CC(=O)c2ccccc2Cl)CC(C)O1 (configuration not stated) | 54* | 2 | -8 | -1 | 85* | 106* | 3 | 44 | -10
NC(N)=N/N=C/c1cn(-c2ccccc2)nc1-c1cccs1 | 4 | -1 | -5 | 0 | 47* | 76* | 7 | 35 | 13
O=C1NC(=O)N(c2cccc(Cl)c2)C(=O)/C1=C\c1ccc(Sc2nc3ccccc3[nH]2)o1 | 75* | 57* | -21 | 59* | 118* | 26 | 32* | 29 | 38*
COc1ccc(/C=C2/C(=O)NC(=S)N(C3CC3)C2=O)cc1CN1C(=O)c2ccccc2C1=O | 16 | 0 | -3 | 0 | -1 | · | · | · | ·
COC(=O)C1=C(c2ccccc2OCc2ccccc2)C[C@@H]2CC[C@H]1N2C(=O)NCc1cccc(F)c1 | 42 | 2 | -2 | 0 | 14 | · | · | · | ·
O=C(NCCN1CCC2(CC1)C(=O)NCN2c1ccccc1)c1ccc(OC(F)(F)F)cc1 | 96* | · | · | · | 54* | 45* | 41* | 102* | 98*
CC(C)Oc1ccc(CCN)cc1Cl | -28 | 1 | -5 | 1 | 52* | 68* | 11 | 11 | 2
COc1ccc(CNCCc2ccccc2F)c(OC)c1C | 73* | 3 | -9 | 8 | 84* | 93* | 8 | 80* | 10
CNCC(C)c1ccccc1 (configuration not stated) | 59* | 1 | -7 | 1 | 84* | 94* | 1 | 83* | 2
COC(=O)C1=C(c2ccc(Cl)c(C(F)(F)F)c2)C[C@@H]2CC[C@H]1N2C(=O)N1CCC(C)CC1 | · | -1 | -7 | -2 | · | · | · | · | ·
Cc1ccc(C(=O)NCCN2CCC3(CC2)C(=O)NCN3c2ccccc2)cc1 | 99* | · | · | · | 86* | 53* | 41* | 98* | 84*
CN1CC(C(=O)c2ccc(Cl)cc2)C(c2ccccc2)C1 (configuration not stated) | 2 | 1 | -12 | 1 | 45* | 75* | 13* | 36 | 11
CC(C)Sc1nnc(OC(=O)N(C)C)n1-c1ccccc1 | -55 | 5 | -17 | -1 | 2 | · | · | · | ·
CCCCn1c(O)c(C(C)=NCCc2ccccc2)c(=O)[nH]c1=O | 34 | 0 | -2 | -1 | 73* | 44* | 4 | 11 | 11
O=C(NCCN1CCC2(CC1)C(=O)NCN2c1ccccc1)c1ccc(F)cc1F | 5 | · | · | · | 15 | · | · | · | ·
N#Cc1c(N2CCNCC2)nc(-c2ccco2)c2c1CCCC2 | 48 | 0 | 1 | -1 | 80* | 96* | 16* | 90* | 15
O=C(c1ccccc1F)N1CCC2(CC1)OCCO2 | 3 | 1 | -11 | 0 | -1 | · | · | · | ·

Source: PubChem BioAssay
